Source: ChEMBL document CHEMBL1133675, “New substituted 1-(2,3-dihydrobenzo[1, 4]dioxin-2-ylmethyl)piperidin-4-yl derivatives with alpha(2)-adrenoceptor antagonist activity” (J Med Chem, 2000)
The source made the active and inactive calls. Unless noted, no cut-off for these calls is given here.

How the values were obtained:
[1] = target: T1, Adrenergic receptor alpha-1 (Rattus norvegicus, UniProt P15823+P23944+P43140); assay: In vitro inhibition of specific binding of [3H]- prazosin to alpha-1 adrenergic receptor site in rat brain membranes.; format: cell membranes
T1 sequence (P15823 whole entry): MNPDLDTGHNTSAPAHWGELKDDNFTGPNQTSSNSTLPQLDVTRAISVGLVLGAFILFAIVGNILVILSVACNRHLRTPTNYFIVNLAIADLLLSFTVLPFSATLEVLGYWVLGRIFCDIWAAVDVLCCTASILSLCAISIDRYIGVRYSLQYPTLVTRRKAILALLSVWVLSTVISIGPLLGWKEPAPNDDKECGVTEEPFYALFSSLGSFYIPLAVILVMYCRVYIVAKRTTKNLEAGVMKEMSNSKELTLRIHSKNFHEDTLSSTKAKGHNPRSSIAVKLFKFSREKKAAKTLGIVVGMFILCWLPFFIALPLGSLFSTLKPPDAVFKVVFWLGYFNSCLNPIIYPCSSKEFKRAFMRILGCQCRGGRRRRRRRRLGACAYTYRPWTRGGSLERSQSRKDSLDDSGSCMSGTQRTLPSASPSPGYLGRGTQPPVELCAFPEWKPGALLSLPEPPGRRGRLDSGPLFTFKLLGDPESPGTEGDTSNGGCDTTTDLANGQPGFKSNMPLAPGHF
T1 sequence (P23944 whole entry): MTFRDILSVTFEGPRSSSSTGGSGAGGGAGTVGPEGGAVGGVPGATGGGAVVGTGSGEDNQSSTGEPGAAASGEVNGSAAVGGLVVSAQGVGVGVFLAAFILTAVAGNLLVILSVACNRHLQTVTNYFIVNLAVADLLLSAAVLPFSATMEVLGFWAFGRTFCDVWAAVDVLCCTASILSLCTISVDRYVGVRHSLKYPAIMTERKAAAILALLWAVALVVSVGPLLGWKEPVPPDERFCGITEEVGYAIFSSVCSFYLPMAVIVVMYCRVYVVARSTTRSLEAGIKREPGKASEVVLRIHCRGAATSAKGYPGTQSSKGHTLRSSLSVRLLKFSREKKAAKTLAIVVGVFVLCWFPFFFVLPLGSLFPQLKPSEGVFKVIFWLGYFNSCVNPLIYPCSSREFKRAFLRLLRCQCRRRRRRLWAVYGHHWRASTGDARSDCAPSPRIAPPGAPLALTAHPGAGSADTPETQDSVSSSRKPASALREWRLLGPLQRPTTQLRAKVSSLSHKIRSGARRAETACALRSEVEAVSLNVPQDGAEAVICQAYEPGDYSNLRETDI
T1 sequence (P43140 whole entry): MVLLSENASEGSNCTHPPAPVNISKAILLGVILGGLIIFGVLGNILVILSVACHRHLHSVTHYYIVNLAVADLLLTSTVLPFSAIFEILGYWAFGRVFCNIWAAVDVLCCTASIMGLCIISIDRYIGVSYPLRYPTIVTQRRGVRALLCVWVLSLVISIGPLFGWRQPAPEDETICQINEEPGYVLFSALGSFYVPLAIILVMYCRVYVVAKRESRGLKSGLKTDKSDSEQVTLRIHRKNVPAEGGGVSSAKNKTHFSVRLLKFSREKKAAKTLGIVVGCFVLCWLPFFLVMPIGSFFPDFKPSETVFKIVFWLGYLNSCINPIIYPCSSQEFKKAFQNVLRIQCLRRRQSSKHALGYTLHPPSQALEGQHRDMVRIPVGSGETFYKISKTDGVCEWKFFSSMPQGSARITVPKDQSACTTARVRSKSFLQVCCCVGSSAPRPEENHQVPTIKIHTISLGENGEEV

D(2) dopamine receptor = D(2) dopamine receptor (Rattus norvegicus, UniProt P61169); assay: In vitro inhibition of specific binding of [3H]-YM 09151-2 to Dopamine receptor D2 site in rat striatal tissue.; format: tissue-based, Striatum
D(2) dopamine receptor, sequence (P61169 whole entry): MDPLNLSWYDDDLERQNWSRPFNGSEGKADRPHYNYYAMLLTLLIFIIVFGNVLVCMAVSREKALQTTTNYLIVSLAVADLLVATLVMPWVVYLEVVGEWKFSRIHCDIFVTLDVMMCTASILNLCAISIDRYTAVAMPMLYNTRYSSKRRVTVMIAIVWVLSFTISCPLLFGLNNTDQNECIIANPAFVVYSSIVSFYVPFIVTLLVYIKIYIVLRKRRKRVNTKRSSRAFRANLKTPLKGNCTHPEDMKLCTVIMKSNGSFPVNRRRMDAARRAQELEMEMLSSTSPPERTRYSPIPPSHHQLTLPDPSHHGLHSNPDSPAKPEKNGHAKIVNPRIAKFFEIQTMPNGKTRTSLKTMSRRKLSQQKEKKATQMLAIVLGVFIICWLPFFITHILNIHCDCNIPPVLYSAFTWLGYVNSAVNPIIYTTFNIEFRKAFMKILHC

[2] = target: T2, Adrenergic receptor alpha-2 (Rattus norvegicus, UniProt P22086+P19328+P22909); assay: In vitro inhibition of binding of [3H]-RX-821002 to alpha-2 adrenergic receptor site in rat brain membranes.; format: cell membranes
T2 sequence (P22086 whole entry): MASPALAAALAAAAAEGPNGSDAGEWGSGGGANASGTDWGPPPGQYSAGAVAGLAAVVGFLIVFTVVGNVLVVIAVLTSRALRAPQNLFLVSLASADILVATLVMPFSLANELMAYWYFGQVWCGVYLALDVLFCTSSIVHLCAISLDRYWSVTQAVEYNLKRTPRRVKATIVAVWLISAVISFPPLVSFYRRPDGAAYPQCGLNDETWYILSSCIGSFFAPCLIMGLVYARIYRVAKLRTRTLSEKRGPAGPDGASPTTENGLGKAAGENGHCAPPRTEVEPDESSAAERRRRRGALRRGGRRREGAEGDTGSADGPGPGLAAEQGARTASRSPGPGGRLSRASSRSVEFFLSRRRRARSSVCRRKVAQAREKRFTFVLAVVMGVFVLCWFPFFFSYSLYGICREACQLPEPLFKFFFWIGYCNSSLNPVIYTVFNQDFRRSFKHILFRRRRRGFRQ
T2 sequence (P19328 whole entry): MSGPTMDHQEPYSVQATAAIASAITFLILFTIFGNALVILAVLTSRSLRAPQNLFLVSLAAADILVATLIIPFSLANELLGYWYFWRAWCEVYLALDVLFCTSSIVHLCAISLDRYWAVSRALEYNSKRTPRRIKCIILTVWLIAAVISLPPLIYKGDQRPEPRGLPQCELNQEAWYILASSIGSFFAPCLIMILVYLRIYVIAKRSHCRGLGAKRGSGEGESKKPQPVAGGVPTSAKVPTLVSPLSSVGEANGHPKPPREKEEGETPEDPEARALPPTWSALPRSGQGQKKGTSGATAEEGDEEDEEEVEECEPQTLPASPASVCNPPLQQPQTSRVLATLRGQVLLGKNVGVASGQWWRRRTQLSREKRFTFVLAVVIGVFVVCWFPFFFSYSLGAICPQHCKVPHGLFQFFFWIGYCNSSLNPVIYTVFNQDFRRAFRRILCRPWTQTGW
T2 sequence (P22909 whole entry): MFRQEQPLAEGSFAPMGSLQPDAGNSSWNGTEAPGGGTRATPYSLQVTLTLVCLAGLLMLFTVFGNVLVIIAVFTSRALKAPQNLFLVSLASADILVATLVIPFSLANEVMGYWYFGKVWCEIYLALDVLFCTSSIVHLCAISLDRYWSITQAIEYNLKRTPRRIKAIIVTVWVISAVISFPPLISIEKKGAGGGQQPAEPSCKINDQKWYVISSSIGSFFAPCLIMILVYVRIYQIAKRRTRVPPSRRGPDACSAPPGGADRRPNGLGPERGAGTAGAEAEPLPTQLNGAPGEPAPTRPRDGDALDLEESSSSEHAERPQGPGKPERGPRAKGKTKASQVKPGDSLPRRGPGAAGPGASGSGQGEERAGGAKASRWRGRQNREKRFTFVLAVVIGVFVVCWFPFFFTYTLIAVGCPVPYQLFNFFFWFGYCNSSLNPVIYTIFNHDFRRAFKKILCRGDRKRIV

Mus musculus [3] = assay: In vivo antagonism of guanabenz-induced hypothermia in mice after peroral administration; Inactive; format: functional, organism-based
In short: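 Male NMRI mice (30-32 g), five per dose; vehicle or drug by oral gavage, guanabenz 1 mg/kg ip 35 min later. Rectal temperature by thermistor 25 min post-guanabenz; inhibition scored as temperature > 36 °C. […] Active range is doses giving inhibition in more than 80% of mice.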

Mus musculus [4] = assay: In vivo antagonism of guanabenz-induced hypothermia in mice after intraperitoneal administration; […]; format: functional, organism-based
In short: (§1)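 Male NMRI mice, 30-32 g, 5 per dose; test drug or vehicle given ip, then 5 min later guanabenz 1 mg/kg ip. Rectal temperature read by thermistor probe 25 min after guanabenz. Inhibition means temperature > 36 °C. […] Active dose range = doses inhibiting in more than 80% of animals.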

Mus musculus [5] = assay: In vivo antagonism of guanabenz-induced hypothermia in mice after intraperitoneal administration at a dose of 2.5 mg/kg; format: functional; settings: ip; in short: as §1
Mus musculus [6] = assay: In vivo antagonism of guanabenz-induced hypothermia in mice after intraperitoneal administration at a dose of 2.5-10 mg/kg; format: functional; settings: ip
In short: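 Male NMRI mice, 30-32 g, 5 per dose; test drug or vehicle given ip, then 5 min later guanabenz 1 mg/kg ip. Rectal temperature read by thermistor probe 25 min after guanabenz. Inhibition means temperature > 36 °C. Active dose range = doses inhibiting in more than 80% of animals.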

Mus musculus [7] = assay: In vivo antagonism of guanabenz-induced hypothermia in mice after peroral administration at a dose of 2.5-40 mg/kg; format: functional; settings: po
In short: (§2)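 Male NMRI mice (30-32 g), five per dose; vehicle or drug by oral gavage, guanabenz 1 mg/kg ip 35 min later. Rectal temperature by thermistor 25 min post-guanabenz; inhibition scored as temperature > 36 °C. Active range is doses giving inhibition in more than 80% of mice.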

Mus musculus [8] = assay: In vivo antagonism of guanabenz-induced hypothermia in mice after peroral administration at a dose of 10 mg/kg; format: functional; settings: route oral; in short: as §2
Mus musculus [9] = assay: In vivo antagonism of guanabenz-induced hypothermia in mice after intraperitoneal administration at a dose of 1 mg/kg; format: functional; settings: ip; in short: as §1
Mus musculus [10] = assay: In vivo antagonism of guanabenz-induced hypothermia in mice after intraperitoneal administration at a dose of 10-40 mg/kg; format: functional; settings: ip; in short: as §1

| SMILES | IC50 [1] | IC50 (D(2) dopamine receptor) | IC50 [2] | other results |
| --- | --- | --- | --- | --- |
| O=C(NCCC1CCN(CC2COc3ccccc3O2)CC1)Oc1ccccc1 (stereo unspecified) | – | – | – | NA (Mus musculus [3]): inactive; NA (Mus musculus [4]): inactive |
| COc1ccccc1CC(=O)NCCC1CCN(CC2COc3ccccc3O2)CC1 (stereo unspecified) | 70 nM | 50 nM | 10 nM | – |
| O=C(NCCC1CCN(CC2COc3ccccc3O2)CC1)NC1CCCCC1 (stereo unspecified) | 42 nM | 35 nM | 2 nM | NA (Mus musculus [3]): inactive; ED50 (Mus musculus [5]): 0.69 mg/kg |
| COc1cc(OC)c(N2CCN(CCC3CCN(CC4COc5ccccc5O4)CC3)C2=O)c(OC)c1 (stereo unspecified) | 200 nM | 320 nM | 4.5 nM | ED50 (Mus musculus [6]): 0.41 mg/kg; ED50 (Mus musculus [7]): 1.07 mg/kg |
| CC(C)c1cccc(C(C)C)c1N1CCN(CCC2CCN(CC3COc4ccccc4O3)CC2)C1=O (stereo unspecified) | 180 nM | 480 nM | 36 nM | – |
| O=C(Cc1ccccc1[N+](=O)[O-])NCCC1CCN(CC2COc3ccccc3O2)CC1 (stereo unspecified) | 11.5 nM | 1.8 nM | 1 nM | – |
| O=C1N(CCC2CCN(CC3COc4ccccc4O3)CC2)CCN1c1ccc(F)cc1 (stereo unspecified) | – | – | – | ED50 (Mus musculus [10]): 2.51 mg/kg |

The remaining compounds from weak to strong by IC50 (D(2) dopamine receptor), led by results:

| IC50 [1] | IC50 (D(2) dopamine receptor) | IC50 [2] | SMILES | other results |
| --- | --- | --- | --- | --- |
| – | 1130 nM | – | COC(=O)[C@@H]1[C@H]2C[C@H]3c4[nH]c5ccccc5c4CCN3C[C@@H]2CC[C@@H]1O [YOHIMBINE] | ED50 (Mus musculus [8]): 1.23 mg/kg; ED50 (Mus musculus [9]): 0.56 mg/kg |
| 20 nM | 25 nM | 2 nM | O=C(NCCC1CCN(CC2COc3ccccc3O2)CC1)c1ccccc1[N+](=O)[O-] (stereo unspecified) | – |
| 18 nM | 16 nM | 5 nM | O=C1Nc2ccccc2CN1CCC1CCN(CC2COc3ccccc3O2)CC1 (stereo unspecified) | – |
